This passage reports Activity, IC90 and inhibition results from ChEMBL document CHEMBL1909624, “BRN-103, a novel nicotinamide derivative, inhibits VEGF-induced angiogenesis and proliferation in human umbilical vein endothelial cells” (2011).

Calls of active or inactive are those of the source. The calls are words filed in the database; no cut-off is given here. A value given as a limit tells only on which side of the number the result lay.

The subject of assay [1] is HUVEC. In words: Antiangiogenic activity in HUVEC assessed as decrease in VEGF-induced cell migration at 50 uM after 24 hrs by transwell migration assay. It counts as functional, cell-based. The following applies: Homo sapiens.
The test system of assay [2] is HUVEC. In words: Cytotoxicity against human HUVEC. It counts as functional.
Assay [3] has as its system HUVEC. Kind of assay: Inhibition of AKT phosphorylation at Ser-473 in VEGF-stimulated HUVEC at 1 uM preincubated for 1 hr before VEGF induction measured after 30 mins by Western blot analysis. Format: cell-based. The following applies: Homo sapiens. The gist of the method:
(§1)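 0.1% serum-starved HUVECs were pretreated with compound for 1 h, then given 10 ng/ml VEGF for 5 min (p-ERK), 30 min (p-AKT) or 1 h (p-eNOS). Lysates were Western-blotted with phospho-specific and total AKT, ERK and eNOS antibodies. Bands were quantified as the mean of three experiments with SD; ANOVA with Dunnett's test.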
(A western blot detects proteins with antibodies after separation by electrophoresis.)

For assay [4], the system named is HUVEC. In words: Antiangiogenic activity in HUVEC assessed as decrease in VEGF-induced cell migration at 1 uM after 24 hrs by transwell migration assay. It counts as functional, cell-based. To be noted: Homo sapiens. The gist of the method: (§2)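 HUVECs were seeded in a Boyden chamber on a porous membrane, with test compound in 0.1% EBM in the upper chamber and 10 ng/ml VEGF in the lower. After 24 h, cells that had crossed the pores were counted. Mean of three independent experiments with SD; ANOVA with Dunnett's post-hoc test.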

Assay [5] addresses T1, Nitric oxide synthase 3 (Homo sapiens) (UniProt P29474).
T1 sequence (whole entry): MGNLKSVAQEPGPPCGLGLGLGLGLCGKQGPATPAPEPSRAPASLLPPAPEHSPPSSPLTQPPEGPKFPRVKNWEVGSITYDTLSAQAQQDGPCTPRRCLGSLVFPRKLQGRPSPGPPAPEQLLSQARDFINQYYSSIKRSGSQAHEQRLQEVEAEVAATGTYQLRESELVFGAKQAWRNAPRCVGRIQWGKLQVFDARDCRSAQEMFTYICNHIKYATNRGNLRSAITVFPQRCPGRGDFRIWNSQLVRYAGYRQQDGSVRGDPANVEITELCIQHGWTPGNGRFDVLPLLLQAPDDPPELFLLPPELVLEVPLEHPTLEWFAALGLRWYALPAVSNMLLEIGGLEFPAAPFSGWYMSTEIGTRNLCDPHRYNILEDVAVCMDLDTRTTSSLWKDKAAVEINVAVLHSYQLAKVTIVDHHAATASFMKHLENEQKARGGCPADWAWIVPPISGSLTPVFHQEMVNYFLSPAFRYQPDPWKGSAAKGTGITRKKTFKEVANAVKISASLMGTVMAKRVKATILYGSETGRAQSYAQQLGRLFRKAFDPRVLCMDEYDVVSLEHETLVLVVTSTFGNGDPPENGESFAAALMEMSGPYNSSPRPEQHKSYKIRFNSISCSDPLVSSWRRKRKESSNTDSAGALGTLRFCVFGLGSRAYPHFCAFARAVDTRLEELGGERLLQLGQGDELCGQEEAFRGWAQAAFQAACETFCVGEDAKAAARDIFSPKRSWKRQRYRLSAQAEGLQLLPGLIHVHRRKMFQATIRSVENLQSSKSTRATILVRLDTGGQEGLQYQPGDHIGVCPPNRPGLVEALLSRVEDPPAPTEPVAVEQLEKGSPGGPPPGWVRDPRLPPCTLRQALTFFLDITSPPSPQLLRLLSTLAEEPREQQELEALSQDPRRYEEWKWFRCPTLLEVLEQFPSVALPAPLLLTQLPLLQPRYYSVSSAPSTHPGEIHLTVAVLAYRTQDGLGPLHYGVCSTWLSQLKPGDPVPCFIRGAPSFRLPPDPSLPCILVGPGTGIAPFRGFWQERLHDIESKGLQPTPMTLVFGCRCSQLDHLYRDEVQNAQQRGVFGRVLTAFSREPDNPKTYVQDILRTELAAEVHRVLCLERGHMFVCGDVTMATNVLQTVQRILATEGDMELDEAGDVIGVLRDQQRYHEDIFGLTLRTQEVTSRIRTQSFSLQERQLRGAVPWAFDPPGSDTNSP
Kind of assay: Inhibition of eNOS phosphorylation at […] in VEGF-stimulated HUVEC at 1 uM preincubated for 1 hr before VEGF induction measured after 1 hr by Western blot analysis. The gist of the method:
as §1

The subject of assay [6] is HUVEC. In words: Antiangiogenic activity in HUVEC assessed as inhibition of VEGF-induced cell proliferation at 1 uM by BrdU incorporation assay. It counts as functional, cell-based. To be noted: Homo sapiens. In short, it runs like this: (§3)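 DNA synthesis was measured by BrdU incorporation in 0.1% serum-starved HUVECs stimulated with VEGF, with or without compound. Incorporated BrdU was detected with an anti-BrdU monoclonal antibody using a commercial ELISA kit. Mean of three experiments with SD; ANOVA with Dunnett's post-hoc test.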
(In general: Dividing cells build labelled thymidine or BrdU into new DNA.)

The test system of assay [7] is HUVEC. In words: Inhibition of ERK phosphorylation at Thr202/Tyr204 in VEGF-stimulated HUVEC at 1 uM preincubated for 1 hr before VEGF induction measured after 5 mins by Western blot analysis. Format: cell-based. To be noted: Homo sapiens. In short, it runs like this: as §1
Assay [8] concerns HUVEC. Kind of assay: Antiangiogenic activity in HUVEC assessed as inhibition of VEGF-induced cell proliferation by BrdU incorporation assay. Format: functional, cell-based. To be noted: Homo sapiens. In short, it runs like this:
as §3

The test system of assay [9] is Aorta. In words: Inhibition of VEGF-induced angiogenesis in C57BL/6 mouse aortic rings assessed as decrease in microvessel sprouting after 7 days. Format: functional, tissue-based.
Assay [10] has as its target T1, Nitric oxide synthase 3 (Homo sapiens). Kind of assay: Inhibition of eNOS phosphorylation at […] in VEGF-stimulated HUVEC preincubated for 1 hr before VEGF induction measured after 1 hr by Western blot analysis. In short, it runs like this: as §1
Assay [11] deals with HUVEC. Kind of assay: Antiangiogenic activity in HUVEC assessed as decrease in VEGF-induced cell migration after 24 hrs by wound healing assay. To be noted: Homo sapiens.
For assay [12], the system named is HUVEC. Kind of assay: Antiangiogenic activity in HUVEC assessed as decrease in VEGF-induced cell migration at 10 uM after 24 hrs by transwell migration assay. Format: functional, cell-based. The following applies: Homo sapiens.
The test system of assay [13] is HUVEC. In words: Antiangiogenic activity in VEGF-stimulated HUVEC assessed as inhibition of capillary tube formation preincubated for 1 hr measured after 6 hrs by photographic analysis. To be noted: Homo sapiens. Format: functional, cell-based. The gist of the method:
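HUVECs were pretreated with compound for 1 h, then seeded at 4–7 × 10⁴ cells on growth factor-reduced Matrigel in EBM with or without 10 ng/ml VEGF. After 6 h, tubes were photographed at ×100 and counted manually in low-power fields. Mean of three experiments with SD.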

In assay [14] the target is Vascular endothelial growth factor receptor 2 (Homo sapiens) (UniProt P35968). Kind of assay: Inhibition of VEGFR2 phosphorylation at tyr-1175 in VEGF-stimulated HUVEC preincubated for 1 hr before VEGF induction measured after 5 mins by Western blot analysis. In short, it runs like this:
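HUVECs were pretreated with compound for 1 h, stimulated with 10 ng/ml VEGF for 5 min, and lysed. Western blot used an anti-phospho-VEGFR2 antibody, with total VEGFR and β-actin as internal controls. Blot representative of three separate experiments.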

Assay [15] deals with HUVEC. Kind of assay: Antiangiogenic activity in HUVEC assessed as decrease in VEGF-induced cell migration after 24 hrs by transwell migration assay. To be noted: Homo sapiens. Format: functional, cell-based. The gist of the method: as §2
The subject of assay [16] is HUVEC. In words: Inhibition of AKT phosphorylation at Ser-473 in VEGF-stimulated HUVEC preincubated for 1 hr before VEGF induction measured after 30 mins by Western blot analysis. Format: cell-based. The following applies: Homo sapiens. In short, it runs like this:
as §1

Assay [17] relates to HUVEC. Kind of assay: Inhibition of ERK phosphorylation at Thr202/Tyr204 in VEGF-stimulated HUVEC preincubated for 1 hr before VEGF induction measured after 5 mins by Western blot analysis. To be noted: Homo sapiens. Format: cell-based. In short, it runs like this: as §1
Assay [18] concerns HUVEC. In words: Antiangiogenic activity in HUVEC assessed as decrease in VEGF-induced cell migration at 25 uM after 24 hrs by transwell migration assay. Format: functional, cell-based. The following applies: Homo sapiens.

Sequence of Vascular endothelial growth factor receptor 2 (Homo sapiens) (P35968 whole entry): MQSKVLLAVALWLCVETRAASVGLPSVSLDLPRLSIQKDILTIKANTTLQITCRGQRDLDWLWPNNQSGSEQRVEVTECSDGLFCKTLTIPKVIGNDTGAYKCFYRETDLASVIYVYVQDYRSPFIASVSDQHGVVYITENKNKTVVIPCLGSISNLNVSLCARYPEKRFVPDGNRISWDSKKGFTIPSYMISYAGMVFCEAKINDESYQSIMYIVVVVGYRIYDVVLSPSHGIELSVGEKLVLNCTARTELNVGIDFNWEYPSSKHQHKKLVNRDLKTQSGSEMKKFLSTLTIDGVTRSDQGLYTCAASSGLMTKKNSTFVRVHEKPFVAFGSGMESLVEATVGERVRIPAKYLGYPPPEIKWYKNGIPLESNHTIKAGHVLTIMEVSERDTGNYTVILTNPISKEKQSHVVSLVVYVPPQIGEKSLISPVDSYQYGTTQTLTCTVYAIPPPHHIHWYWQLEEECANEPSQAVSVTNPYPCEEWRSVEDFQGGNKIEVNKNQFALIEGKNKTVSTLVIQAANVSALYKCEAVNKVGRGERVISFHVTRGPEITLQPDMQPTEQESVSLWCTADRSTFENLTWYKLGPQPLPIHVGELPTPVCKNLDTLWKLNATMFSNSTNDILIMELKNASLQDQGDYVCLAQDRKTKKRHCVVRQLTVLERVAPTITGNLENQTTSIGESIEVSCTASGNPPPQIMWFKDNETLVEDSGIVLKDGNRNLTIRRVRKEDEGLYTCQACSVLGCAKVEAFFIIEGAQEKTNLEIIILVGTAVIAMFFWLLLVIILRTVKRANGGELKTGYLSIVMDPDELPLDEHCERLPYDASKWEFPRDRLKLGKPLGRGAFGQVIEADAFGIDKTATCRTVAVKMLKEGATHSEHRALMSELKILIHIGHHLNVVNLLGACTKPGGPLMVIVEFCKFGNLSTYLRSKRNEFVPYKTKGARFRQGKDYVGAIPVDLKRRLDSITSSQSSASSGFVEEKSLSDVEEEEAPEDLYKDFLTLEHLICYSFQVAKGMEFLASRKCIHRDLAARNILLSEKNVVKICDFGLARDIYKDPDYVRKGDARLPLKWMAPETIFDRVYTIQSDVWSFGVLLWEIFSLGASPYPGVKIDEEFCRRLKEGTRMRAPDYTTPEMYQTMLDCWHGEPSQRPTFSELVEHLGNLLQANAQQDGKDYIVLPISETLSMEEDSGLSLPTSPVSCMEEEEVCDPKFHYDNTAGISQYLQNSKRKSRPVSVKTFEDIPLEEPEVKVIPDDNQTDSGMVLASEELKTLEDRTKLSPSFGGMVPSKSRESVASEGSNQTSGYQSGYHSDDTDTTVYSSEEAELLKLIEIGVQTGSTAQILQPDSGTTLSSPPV

Turning to `O=C(Nc1cccc(Cl)c1)c1cccnc1NC[C@@H]1CN(Cc2ccc(F)cc2)C(=O)CO1`, the result in assay [1] was Active. The same molecule came in with an IC90 in [2] of over 50 µM.

Regarding `COc1ccc(C(=O)N2CCN(c3ncccc3C(=O)Nc3cccc(Cl)c3)CC2)cc1`, in assay [1], the outcome was Active. Moreover, in assay [2], the IC90 was over 50 µM.

As to `CCN(CC)CCNC(=O)c1c(C)[nH]c(/C=C2\C(=O)Nc3ccc(F)cc32)c1C` [SUNITINIB], the inhibition result in assay [3] was “inactive”. For the same molecule, the result in [4] was Active. The inhibition entry in assay [5], in assay [6] and in assay [7] was “Active” in each case. The IC90 in assay [2] came to 1 µM.

Consider `O=C(Nc1cccc(Cl)c1)c1cccnc1NC1CCN(Cc2ccccc2)CC1`, for which the inhibition entry in assay [8], in assay [9], in [10], in assay [13], in [14] and in [16] was “Dose-dependent effect” each time. Besides, the inhibition entry in [17] was “Dose-dependent effect”. Besides, the Activity result in assay [11] and in [15] was “Dose-dependent effect” in each case. The result in assay [12] was Active. The molecule also gave an IC90 in [2] of 9.42 µM.

As for `O=C(Nc1cccc(Cl)c1)c1cccnc1N1CCN(C(=O)c2cccc(F)c2)CC1`, the outcome in assay [1] was Active. Further, the IC90 in [2] was over 50 µM.

`O=C(Nc1cccc(Cl)c1)c1cccnc1NC1CCN(CO)CC1`: the result in assay [18] was Active. In [2], this molecule had an IC90 of 29.2 µM.

The IC90 is the point of the concentration-response curve where the effect stands at 90%. Higher therefore signals a need for much substance.
